The source of these data is ChEMBL document CHEMBL2176985 (J Med Chem, 2012).

Experiment [1] deals with T1, Acetylcholine receptor; alpha1/beta1/delta/gamma (Homo sapiens, UniProt P02708+P07510+P11230+Q07001). Nature of the experiment: Agonist activity at human alpha1beta1gammadelta nAChR expressed in human TE671/RD cells assessed as stimulation of 86Rb+ efflux preincubated for 10 mins by liquid scintillation counting. In kind it is functional, cell-based.
The target of experiment [2] is Neuronal acetylcholine receptor; alpha4/beta4 (Homo sapiens, UniProt P30926+P43681). Nature of the experiment: Binding affinity to alpha4beta4 nAChR. In kind it is protein-complex assay.
Experiment [3] has as its target T2, Neuronal acetylcholine receptor; alpha4/beta2 (Homo sapiens, UniProt P17787+P43681). Nature of the experiment: Antagonist activity at human alpha4beta2 nAChR expressed in human SH-EP1 cells assessed as inhibition of 86Rb+ efflux preincubated for 10 mins by liquid scintillation counting relative to control. Format: functional, cell-based. In outline: (§1)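 Cells loaded with ⁸⁶Rb⁺ were pre-exposed to test drug for 10 min. Efflux was normalized to intracellular ⁸⁶Rb⁺ available at that step. Nonspecific efflux came from 100 µM mecamylamine or buffer. Inactivation IC50 was obtained by curve fit.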

Experiment [4] has as its target T2, Neuronal acetylcholine receptor; alpha4/beta2. Briefly: Agonist activity at human high-sensitivity alpha4beta2 nAChR expressed in human SH-EP1 cells assessed as stimulation of 86Rb+ efflux preincubated for 10 mins by liquid scintillation counting relative to control. In kind it is functional, cell-based.
Experiment [5] shares this target. Briefly: Agonist activity at human low-sensitivity alpha4beta2 nAChR expressed in human SH-EP1 cells assessed as stimulation of 86Rb+ efflux preincubated for 10 mins by liquid scintillation counting relative to control. Format: functional, cell-based.
Experiment [6] addresses T1, Acetylcholine receptor; alpha1/beta1/delta/gamma. Nature of the experiment: Antagonist activity at human alpha1beta1gammadelta nAChR expressed in human TE671/RD cells assessed as inhibition of 86Rb+ efflux preincubated for 10 mins by liquid scintillation counting. In kind it is functional, cell-based. In outline:
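Cells loaded with ⁸⁶Rb⁺ were pre-exposed to test drug for 10 min. […] Efflux was normalized to intracellular ⁸⁶Rb⁺ available at that step. Nonspecific efflux came from 100 µM mecamylamine or buffer. Inactivation IC50 was obtained by curve fit.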

The subject of experiment [7] is Mus musculus. Briefly: Antidepressant activity in BALB/cJ mouse assessed as reduction of immobility time at 5 to 30 mg/kg, ip administered 30 mins before test measured over 6 mins trial by forced swim test. Format: functional, organism-based.
In experiment [8] the test system is Mus musculus. Nature of the experiment: Antidepressant activity in BALB/cJ mouse assessed as reduction of immobility time at 5 to 30 mg/kg, ip administered 30 mins before test measured over 6 mins trial by post hoc Fisher's LSD test. In kind it is functional, organism-based.
The target of experiment [9] is Neuronal acetylcholine receptor; alpha3/beta2 (Rattus norvegicus, UniProt P04757+P12390). Nature of the experiment: Displacement of [3H]Epibatidine from rat alpha3beta2 nAChR. Format: protein-complex assay.
Experiment [10] deals with T3, Neuronal acetylcholine receptor; alpha4/beta2 (Rattus norvegicus, UniProt P09483+P12390). Nature of the experiment: Displacement of [3H]Epibatidine from rat alpha4beta2 nAChR. In kind it is protein-complex assay.
The target in experiment [11] is Neuronal acetylcholine receptor; alpha4/beta4 (Rattus norvegicus) (UniProt P09483+P12392). Briefly: Displacement of [3H]Epibatidine from rat alpha4beta4 nAChR at 10 uM. In kind it is protein-complex assay.
Experiment [12] addresses T4, Neuronal acetylcholine receptor; alpha3/beta4 (Homo sapiens, UniProt P30926+P32297). Nature of the experiment: Agonist activity at human alpha3beta4 nAChR expressed in human SH-SY5Y cells assessed as stimulation of 86Rb+ efflux preincubated for 10 mins by liquid scintillation counting. Format: functional, cell-based.
Experiment [13] relates to Neuronal acetylcholine receptor alpha2/beta4 (Rattus norvegicus). Briefly: Displacement of [3H]Epibatidine from rat alpha2beta4 nAChR at 10 uM.
For experiment [14], the target named is T4, Neuronal acetylcholine receptor; alpha3/beta4. Briefly: Antagonist activity at human alpha3beta4 nAChR expressed in human SH-SY5Y cells assessed as inhibition of 86Rb+ efflux preincubated for 10 mins by liquid scintillation counting. Format: functional, cell-based. In outline:
as §1

The target in experiment [15] is T3, Neuronal acetylcholine receptor; alpha4/beta2. Briefly: Displacement of [3H]Epibatidine from alpha4beta2 nAChR in rat brain. In kind it is tissue-based.
Experiment [16] deals with T2, Neuronal acetylcholine receptor; alpha4/beta2. Nature of the experiment: Agonist activity at human alpha4beta2 nAChR expressed in human SH-EP1 cells assessed as stimulation of 86Rb+ efflux preincubated for 10 mins by liquid scintillation counting. In kind it is functional, cell-based. The note with it: for EC50: read-out: pEC50 (converted); for pEC50: sh-ep1, read-out: EC50.

The target is the same in experiment [17]. Nature of the experiment: Antagonist activity at human alpha4beta2 nAChR expressed in human SH-EP1 cells assessed as inhibition of 86Rb+ efflux preincubated for 10 mins by liquid scintillation counting. In kind it is functional, cell-based. In outline:
as §1

Experiment [18] has as its target Neuronal acetylcholine receptor; alpha3/beta4 (Rattus norvegicus) (UniProt P04757+P12392). Briefly: Displacement of [3H]Epibatidine from rat alpha3beta4 nAChR at 10 uM. Format: protein-complex assay.
In experiment [19] the test system is Mus musculus. Nature of the experiment: Antidepressant activity in BALB/cJ mouse assessed as reduction of immobility time at 1 to 3 mg/kg, ip administered 30 mins before test measured over 6 mins trial by forced swim test. Format: functional, organism-based.
The target of experiment [20] is T1, Acetylcholine receptor; alpha1/beta1/delta/gamma. Nature of the experiment: Binding affinity to muscle type alpha1beta1gammadelta-nAChR. In kind it is protein-complex assay, Muscle tissue.
Experiment [21] in a line: Agonist activity at ganglionic nAChR. Format: functional.
In experiment [22] the test system is Mus musculus. Nature of the experiment: Antidepressant activity in BALB/cJ mouse assessed as reduction of immobility time at 20 mg/kg, ip administered 30 mins before test measured over 6 mins trial by forced swim test. Format: functional, organism-based. Further details: dose 20 mg/kg.

pEC50, pIC50, pKi: −log10 of the molar value. Activity calls are given as the source filed them. No cut-off for these calls is given here.

T3 sequence (P09483 whole entry): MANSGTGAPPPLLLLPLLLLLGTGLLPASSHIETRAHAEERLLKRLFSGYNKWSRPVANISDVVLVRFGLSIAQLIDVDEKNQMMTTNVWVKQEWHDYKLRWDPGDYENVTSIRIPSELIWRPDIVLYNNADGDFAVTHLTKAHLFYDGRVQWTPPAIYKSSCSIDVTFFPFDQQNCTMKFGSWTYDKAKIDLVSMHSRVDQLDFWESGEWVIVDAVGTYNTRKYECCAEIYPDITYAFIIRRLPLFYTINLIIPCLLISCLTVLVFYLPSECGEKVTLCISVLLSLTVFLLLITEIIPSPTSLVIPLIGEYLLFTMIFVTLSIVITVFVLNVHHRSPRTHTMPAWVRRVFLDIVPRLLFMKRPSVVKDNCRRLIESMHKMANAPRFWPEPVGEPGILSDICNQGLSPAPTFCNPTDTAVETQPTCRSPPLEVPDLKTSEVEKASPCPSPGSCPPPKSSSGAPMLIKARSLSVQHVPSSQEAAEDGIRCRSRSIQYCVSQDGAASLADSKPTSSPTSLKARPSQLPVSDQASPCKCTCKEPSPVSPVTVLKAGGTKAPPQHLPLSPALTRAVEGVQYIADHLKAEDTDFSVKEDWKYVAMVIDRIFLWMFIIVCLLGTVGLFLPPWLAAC
T3 sequence (P12390 whole entry): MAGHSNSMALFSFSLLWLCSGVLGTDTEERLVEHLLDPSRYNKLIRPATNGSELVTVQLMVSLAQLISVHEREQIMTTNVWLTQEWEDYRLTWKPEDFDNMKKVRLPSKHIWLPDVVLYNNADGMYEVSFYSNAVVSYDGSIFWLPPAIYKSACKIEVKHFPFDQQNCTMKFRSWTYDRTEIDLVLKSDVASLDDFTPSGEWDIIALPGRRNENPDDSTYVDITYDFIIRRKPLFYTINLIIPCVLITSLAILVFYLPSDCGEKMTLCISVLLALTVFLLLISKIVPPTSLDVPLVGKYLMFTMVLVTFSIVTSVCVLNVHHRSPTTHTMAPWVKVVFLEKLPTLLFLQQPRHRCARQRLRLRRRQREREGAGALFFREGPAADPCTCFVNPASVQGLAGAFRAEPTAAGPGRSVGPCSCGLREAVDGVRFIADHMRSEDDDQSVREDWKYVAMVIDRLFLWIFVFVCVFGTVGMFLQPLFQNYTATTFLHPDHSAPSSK
T1 sequence (P02708 whole entry): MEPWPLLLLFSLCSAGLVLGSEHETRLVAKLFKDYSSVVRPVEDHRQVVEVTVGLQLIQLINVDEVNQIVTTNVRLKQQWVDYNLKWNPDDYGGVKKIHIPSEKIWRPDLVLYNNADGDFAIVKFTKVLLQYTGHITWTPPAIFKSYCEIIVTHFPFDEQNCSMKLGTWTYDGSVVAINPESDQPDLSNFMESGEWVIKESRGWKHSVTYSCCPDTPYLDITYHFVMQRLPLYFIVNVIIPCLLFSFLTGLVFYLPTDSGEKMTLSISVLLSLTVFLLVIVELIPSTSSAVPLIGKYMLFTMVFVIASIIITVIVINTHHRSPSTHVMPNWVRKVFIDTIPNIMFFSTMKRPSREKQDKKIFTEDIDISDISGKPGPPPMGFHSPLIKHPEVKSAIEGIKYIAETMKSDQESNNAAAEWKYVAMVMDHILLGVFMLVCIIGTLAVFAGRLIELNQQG
T1 sequence (P07510 whole entry): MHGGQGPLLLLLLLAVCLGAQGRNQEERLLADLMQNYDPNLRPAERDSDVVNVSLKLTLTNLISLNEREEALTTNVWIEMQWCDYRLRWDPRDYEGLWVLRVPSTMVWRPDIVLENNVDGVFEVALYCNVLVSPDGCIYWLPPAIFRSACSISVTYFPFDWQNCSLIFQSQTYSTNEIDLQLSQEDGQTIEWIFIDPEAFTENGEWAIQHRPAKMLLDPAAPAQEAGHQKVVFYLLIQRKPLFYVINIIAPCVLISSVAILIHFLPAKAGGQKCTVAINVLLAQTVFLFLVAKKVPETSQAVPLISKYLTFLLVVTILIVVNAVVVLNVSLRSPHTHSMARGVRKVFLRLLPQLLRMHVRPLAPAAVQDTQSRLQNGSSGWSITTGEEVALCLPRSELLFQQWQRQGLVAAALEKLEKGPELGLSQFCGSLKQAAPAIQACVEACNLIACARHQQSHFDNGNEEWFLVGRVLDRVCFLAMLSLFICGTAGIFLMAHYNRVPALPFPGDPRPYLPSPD
T1 sequence (P11230 whole entry): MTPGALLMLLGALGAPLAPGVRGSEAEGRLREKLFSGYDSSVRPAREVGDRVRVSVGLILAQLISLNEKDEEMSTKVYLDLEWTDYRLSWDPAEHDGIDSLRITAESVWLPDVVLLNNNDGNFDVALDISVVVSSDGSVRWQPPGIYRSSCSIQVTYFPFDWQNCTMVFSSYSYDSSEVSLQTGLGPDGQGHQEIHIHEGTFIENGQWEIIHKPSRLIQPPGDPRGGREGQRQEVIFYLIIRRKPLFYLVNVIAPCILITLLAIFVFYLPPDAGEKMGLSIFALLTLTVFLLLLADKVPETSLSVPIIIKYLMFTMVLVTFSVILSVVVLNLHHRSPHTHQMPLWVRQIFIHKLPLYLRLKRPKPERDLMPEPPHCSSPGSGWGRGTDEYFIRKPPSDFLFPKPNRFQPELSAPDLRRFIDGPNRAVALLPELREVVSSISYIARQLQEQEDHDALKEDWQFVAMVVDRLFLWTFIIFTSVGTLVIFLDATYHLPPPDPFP
T1 sequence (Q07001 whole entry): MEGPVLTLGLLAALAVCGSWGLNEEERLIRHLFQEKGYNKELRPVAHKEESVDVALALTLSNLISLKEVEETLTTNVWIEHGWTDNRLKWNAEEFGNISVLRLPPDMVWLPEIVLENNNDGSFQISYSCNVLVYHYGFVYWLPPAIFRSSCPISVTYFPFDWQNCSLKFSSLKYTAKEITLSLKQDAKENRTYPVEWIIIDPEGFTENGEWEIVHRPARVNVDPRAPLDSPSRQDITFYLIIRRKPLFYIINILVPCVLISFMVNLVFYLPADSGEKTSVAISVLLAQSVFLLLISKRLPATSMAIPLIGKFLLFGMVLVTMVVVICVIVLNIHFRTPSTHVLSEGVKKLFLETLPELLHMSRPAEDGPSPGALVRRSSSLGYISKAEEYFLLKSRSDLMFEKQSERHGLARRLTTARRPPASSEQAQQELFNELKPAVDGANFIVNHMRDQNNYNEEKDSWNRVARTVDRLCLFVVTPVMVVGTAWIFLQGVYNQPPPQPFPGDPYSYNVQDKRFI
T2 sequence (P17787 whole entry): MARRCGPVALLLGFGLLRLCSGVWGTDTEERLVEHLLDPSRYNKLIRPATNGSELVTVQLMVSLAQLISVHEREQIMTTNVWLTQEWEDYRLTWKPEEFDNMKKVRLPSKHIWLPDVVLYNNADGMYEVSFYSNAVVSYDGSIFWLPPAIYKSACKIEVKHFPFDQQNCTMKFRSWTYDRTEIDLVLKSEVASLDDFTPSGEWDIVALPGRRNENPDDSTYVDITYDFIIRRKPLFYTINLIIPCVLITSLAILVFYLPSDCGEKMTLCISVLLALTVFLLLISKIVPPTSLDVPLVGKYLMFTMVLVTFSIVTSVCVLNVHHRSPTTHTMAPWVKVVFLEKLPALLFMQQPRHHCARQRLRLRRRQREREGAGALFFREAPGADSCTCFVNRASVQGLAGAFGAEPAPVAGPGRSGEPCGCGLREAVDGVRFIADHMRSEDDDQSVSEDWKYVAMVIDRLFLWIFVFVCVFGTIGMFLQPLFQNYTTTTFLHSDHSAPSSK
T2 sequence (P43681 whole entry): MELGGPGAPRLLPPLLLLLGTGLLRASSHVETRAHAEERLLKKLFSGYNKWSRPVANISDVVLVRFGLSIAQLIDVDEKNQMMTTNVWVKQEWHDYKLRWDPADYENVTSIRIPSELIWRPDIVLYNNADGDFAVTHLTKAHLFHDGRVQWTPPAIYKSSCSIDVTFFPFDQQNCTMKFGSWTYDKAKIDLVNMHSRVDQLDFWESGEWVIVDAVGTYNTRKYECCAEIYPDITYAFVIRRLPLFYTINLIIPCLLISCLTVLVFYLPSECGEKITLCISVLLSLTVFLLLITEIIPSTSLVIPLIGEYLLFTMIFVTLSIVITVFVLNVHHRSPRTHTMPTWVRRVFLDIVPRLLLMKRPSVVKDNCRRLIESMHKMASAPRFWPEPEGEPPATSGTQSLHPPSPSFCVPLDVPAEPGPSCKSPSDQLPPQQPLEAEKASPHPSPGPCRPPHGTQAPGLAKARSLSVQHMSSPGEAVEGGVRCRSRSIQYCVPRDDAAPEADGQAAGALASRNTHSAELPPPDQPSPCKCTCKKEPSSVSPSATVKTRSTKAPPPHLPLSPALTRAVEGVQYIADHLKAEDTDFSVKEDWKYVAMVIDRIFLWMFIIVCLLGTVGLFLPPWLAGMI
Neuronal acetylcholine receptor; alpha3/beta2, sequence (P04757 whole entry): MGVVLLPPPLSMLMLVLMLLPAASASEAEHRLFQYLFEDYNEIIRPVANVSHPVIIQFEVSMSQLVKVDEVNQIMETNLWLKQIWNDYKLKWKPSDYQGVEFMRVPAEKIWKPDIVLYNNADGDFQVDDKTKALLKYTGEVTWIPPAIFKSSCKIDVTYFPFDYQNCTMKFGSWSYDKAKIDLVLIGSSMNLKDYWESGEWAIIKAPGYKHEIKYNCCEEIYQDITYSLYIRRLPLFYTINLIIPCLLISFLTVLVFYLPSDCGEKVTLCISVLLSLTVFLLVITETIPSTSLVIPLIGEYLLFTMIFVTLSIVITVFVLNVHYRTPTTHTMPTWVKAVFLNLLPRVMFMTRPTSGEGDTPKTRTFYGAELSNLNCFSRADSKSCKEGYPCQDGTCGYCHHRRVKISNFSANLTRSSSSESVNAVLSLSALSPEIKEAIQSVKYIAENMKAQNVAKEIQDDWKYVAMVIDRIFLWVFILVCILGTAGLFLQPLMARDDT
Neuronal acetylcholine receptor; alpha3/beta2, sequence (P12390 whole entry): as the sequence (P12390 whole entry) above

As to `c1cnc2cc3c(cc2n1)[C@@H]1CNC[C@H]3C1` [VARENICLINE], the pEC50 in [1] was less than 6.00. This compound gave a pKi in experiment [2] of 6.96. In addition, the Imax in experiment [3] came to 83%. Also, the Efficacy stood at 106% in experiment [4] and 34% in experiment [5].
Consider `OCCCc1cc(-c2cncc(OC[C@@H]3CCCN3)c2)on1`, for which the pEC50 in experiment [1] is less than 6.00. Also, the pIC50 in experiment [6] was less than 6.00.
`CN1CCC[C@H]1c1cccnc1` [NICOTINE]: the pEC50 in experiment [1] is less than 6.00.
For `O=C(Nc1ccccc1)OCCc1cc(-c2cncc(OC[C@@H]3CCCN3)c2)on1`, in [1], the pEC50 is less than 6.00. In experiment [6], the negative logarithm of the IC50 (pIC50) was less than 6.00.
Consider `O=C(Nc1ccccc1)OCCc1cc(-c2cncc(OC[C@@H]3CCN3)c2)on1`, for which the pEC50 in experiment [1] is less than 6.00. In addition, the negative-log IC50 (pIC50) in experiment [6] was less than 6.00.
In the case of `OCCc1cc(-c2cncc(OC[C@@H]3CCCN3)c2)on1`, the pEC50 in [1] was less than 6.00. Also, in [6], the negative logarithm of the IC50 (pIC50) is less than 6.00.
In the case of `CN1CCC[C@H]1COc1cncc(-c2cc(CCO)no2)c1`, in experiment [1], the pEC50 was less than 6.00. Moreover, the pIC50 in experiment [6] is less than 6.00.
Take `FC(F)CCc1cc(-c2cncc(OC[C@@H]3CCN3)c2)on1`: the pEC50 in [1] is less than 6.00. The outcome with Mus musculus [7] and in the experiment with Mus musculus [8] was Active. Also, in experiment [6], the pIC50 was less than 6.00.
In the case of `c1ncc(-c2cc(CCN3CCOCC3)no2)cc1OC[C@@H]1CCCN1`, the pEC50 was less than 6.00 in experiment [1], less than 6.00 in experiment [12] and less than 7.00 in experiment [16]. Also, the pKi in experiment [9] was 6.24; in [10] it was 7.49; in experiment [15] it was 6.88. The inhibition in [11], in experiment [13] and in experiment [18] was less than 50% throughout. The pIC50 in experiment [6] is less than 6.00; in experiment [14], less than 6.00; in experiment [17] it was less than 7.00. The EC50 in [16] was more than 0.1 µM.
As for `FCCCc1cc(-c2cncc(OC[C@@H]3CCN3)c2)on1`, the pEC50 in experiment [1] was less than 6.00. Moreover, the result with Mus musculus [7] and in the experiment on Mus musculus [8] was Active. Also, in [6], the pIC50 was less than 6.00.
For `c1ncc(-c2cc(CCN3CCOCC3)no2)cc1OC[C@@H]1CCN1`, the pEC50 is less than 6.00 in experiment [1], less than 6.00 in experiment [12] and less than 7.00 in [16]. For the same compound, the pKi is 6.93 in [9], 7.96 in [10] and 7.58 in [15]. The inhibition in [11], in [13] and in experiment [18] was less than 50% in each case. The figures for the pIC50 in [6], in experiment [14] and in [17] were less than 6.00, less than 6.00 and less than 7.00, respectively. Also, the EC50 in experiment [16] is more than 0.1 µM.
Regarding `CCc1cc(-c2cncc(OC[C@@H]3CCN3)c2)on1`, in [1], the pEC50 was less than 6.00. In addition, the result in the experiment on Mus musculus [19], in the experiment on Mus musculus [7] and in the experiment with Mus musculus [8] was Active. Also, in experiment [6], the pIC50 was less than 6.00.
Take `c1cncc(OC[C@@H]2CCN2)c1`: in [20], the pKi is 6.50. In [21], this compound had a pEC50 of 6.10.
Turning to `COCCc1cc(-c2cncc(OC[C@@H]3CCN3)c2)on1`, the pEC50 in [1] is less than 6.00. The pIC50 in experiment [6] is less than 6.00.
Consider `CN[C@H]1CC[C@@H](c2ccc(Cl)c(Cl)c2)c2ccccc21`, for which the outcome in the experiment on Mus musculus [22] was Active.
As for `CCNC(=O)OCCc1cc(-c2cncc(OC[C@@H]3CCN3)c2)on1`, the pEC50 in experiment [1] was less than 6.00. The pIC50 in experiment [6] is less than 6.00.
`CCc1cc(-c2cncc(OC[C@H]3NC[C@@H]4C[C@@H]43)c2)on1`: in [1], the pEC50 is less than 6.00. In [6], the pIC50 is less than 6.00.
In the case of `CCNC(=O)OCCc1cc(-c2cncc(OC[C@@H]3CCCN3)c2)on1`, the pEC50 in [1] was less than 6.00. Further, the negative-log IC50 (pIC50) in experiment [6] is less than 6.00.
For `OCCc1cc(-c2cncc(OC[C@H]3NC[C@@H]4C[C@@H]43)c2)on1`, the negative logarithm of the EC50 (pEC50) in experiment [1] is less than 6.00. The negative-log IC50 (pIC50) in [6] was less than 6.00.
In the case of `OCCc1cc(-c2cncc(OC[C@@H]3CCN3)c2)on1`, the negative logarithm of the EC50 (pEC50) in experiment [1] was less than 6.00. Further, the pIC50 in [6] is less than 6.00.
`FC(F)(F)CCc1cc(-c2cncc(OC[C@@H]3CCN3)c2)on1`: in experiment [1], the negative-log EC50 (pEC50) was less than 6.00. In addition, the pIC50 in [6] was less than 6.00.
